In general, IC50 refers to the concentration needed to halve the response being measured. Higher therefore signals lower potency.

The subject of one assay is SW480. The assay can be described thus: Antiproliferative activity against human SW480 cells after 48 hrs by SRB assay. It counts as functional, cell-based. The note with it: SW480, 48 h. Put shortly: (§1)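 SRB assay on cells in RPMI-1640 with 2 mM glutamine, 10% FBS and penicillin/streptomycin at 37 °C and 5% CO2. Seeded at 5000 cells/well and grown 24 h, then compounds added in triplicate (DMSO 0.5% final) for 48 h. Fixed with TCA at 4 °C for 1 h, stained with SRB, dye dissolved in 10 mM Tris pH 10.4, OD read at 515 nm. IC50 from nonlinear dose-response fit; experiments run at least twice.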
In general terms: In SRB staining, fixed cells bind dye roughly in proportion to their protein.

Another assay concerns MCF7. The assay can be described thus: Antiproliferative activity against human MCF7 cells after 48 hrs by SRB assay. The class given is functional, cell-based. Particulars: MCF7, 48 h. Put shortly: as §1
The subject of a further assay is HepG2. The assay can be described thus: Antiproliferative activity against human HepG2 cells after 48 hrs by SRB assay. The class given is functional, cell-based. Particulars: HepG2, 48 h. Put shortly:
as §1

The nature of assay [1]: Inhibition of TNFalpha-induced NF-kappaB translocation in human A549 cells incubated at 37 degC for 30 mins by high content analysis based immunofluorescence assay. It counts as cell-based. Particulars: A549, 0.5 h. Put shortly: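 A549 cells at 2000/well grown 24 h, then compound added in duplicate (DMSO 0.5% final) for 30 min at 37 °C. Stimulated with TNFα at 10 ng/mL final for 30 min, then fixed with 4% paraformaldehyde and permeabilized with Triton X-100. Stained with anti-p65 and DyLight 488 secondary plus Hoechst, imaged on ArrayScan. Nuclear minus cytoplasmic intensity, background-subtracted, given as % of TNFα-only control. IC50 from this; repeated at least twice.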

A short description of assay [2]: Antiproliferative activity against human CNE2 cells after 48 hrs by SRB assay. It counts as functional, cell-based. Particulars: CNE-2, 48 h. A digest of the protocol: as §1
The next assay relates to A549. In words: Antiproliferative activity against human A549 cells after 48 hrs by SRB assay. Particulars: A549, 48 h. It counts as functional, cell-based. A digest of the protocol: as §1

Take `COc1ccc(OC)c(/C=C/C(=O)C(=Cc2ccc(OC)c(O)c2)C(=O)/C=C/c2cc(OC)ccc2OC)c1`: the IC50 worked out at 1120 nM with SW480; 990 nM in the assay with MCF7; 470 nM in the assay on HepG2; 1780 nM in assay [1]; 730 nM in assay [2]; 390 nM in the assay with A549.

Regarding `COc1ccc(/C=C/C(=O)/C=C(O)/C=C/c2ccc(OC)cc2OC)c(OC)c1`, the IC50 in the assay on SW480 is more than 50000 nM; with MCF7, more than 50000 nM; with HepG2, 10400 nM; in assay [1], more than 50000 nM; in assay [2] it was more than 50000 nM; in the assay with A549, 44700 nM.

For `COc1cccc(/C=C/C(=O)C(=Cc2ccc(F)cc2)C(=O)/C=C/c2cccc(OC)c2OC)c1OC`, the IC50 came to 1040 nM with SW480; 1830 nM with MCF7; 580 nM in the assay with HepG2; 1720 nM in assay [1]; 610 nM in assay [2]; 340 nM with A549.

Take `COc1cccc(/C=C/C(=O)/C=C(O)/C=C/c2cccc(OC)c2OC)c1OC`: the IC50 was 12000 nM with SW480; more than 50000 nM in the assay on MCF7; 12900 nM in the assay on HepG2; more than 50000 nM in assay [1]; 12800 nM in assay [2]; 11500 nM in the assay with A549.

`COc1cccc(C=C(C(=O)/C=C/c2cccc(OC)c2OC)C(=O)/C=C/c2cccc(OC)c2OC)c1OC`: the IC50 in the assay on SW480 amounted to 590 nM; in the assay on MCF7, 520 nM; in the assay on HepG2 it was 230 nM; in assay [1], 2390 nM; in assay [2], 400 nM; with A549, 320 nM.

For `COc1cc(OC)c(/C=C/C(=O)C(=Cc2cc(OC)c(O)c(OC)c2)C(=O)/C=C/c2c(OC)cc(OC)cc2OC)c(OC)c1`, the IC50 in the assay with SW480 is 980 nM; in the assay with MCF7, 1030 nM; in the assay on HepG2 it was 510 nM; in assay [1] it was more than 50000 nM; in assay [2], 680 nM; in the assay with A549 it was 340 nM.

For `COc1ccc(/C=C/C(=O)C(=Cc2ccc(O)c(F)c2)C(=O)/C=C/c2ccc(OC)cc2OC)c(OC)c1`, the IC50 amounted to 3350 nM with SW480; 5450 nM in the assay with MCF7; 1760 nM in the assay on HepG2; 23000 nM in assay [1]; 2830 nM in assay [2]; 2070 nM in the assay on A549.

For `COc1ccc(/C=C/C(=O)C(=Cc2cc(Br)c(O)c(OC)c2)C(=O)/C=C/c2ccc(OC)cc2OC)c(OC)c1`, the concentration for half-maximal inhibition (IC50) is 1480 nM in the assay with SW480; 2600 nM in the assay with MCF7; 1190 nM with HepG2; more than 50000 nM in assay [1]; 1780 nM in assay [2]; 1090 nM in the assay with A549.

`COc1cc(OC)c(/C=C/C(=O)C(=Cc2ccc(O)c(F)c2)C(=O)/C=C/c2c(OC)cc(OC)cc2OC)c(OC)c1`: the IC50 with SW480 was 1950 nM; with MCF7 it was 3180 nM; in the assay on HepG2 it was 810 nM; in assay [1], more than 50000 nM; in assay [2] it was 1580 nM; with A549 it was 1060 nM.

`COc1cccc(/C=C/C(=O)C(=Cc2ccc(O)c(F)c2)C(=O)/C=C/c2cccc(OC)c2OC)c1OC`: the IC50 in the assay on SW480 worked out at 330 nM; in the assay on MCF7, 300 nM; in the assay with HepG2 it was 220 nM; in assay [1], 5250 nM; in assay [2], 260 nM; in the assay with A549, 200 nM.

Regarding `COc1ccc(/C=C/C(=O)C(=Cc2ccc(O)c(OC)c2)C(=O)/C=C/c2ccc(OC)cc2OC)c(OC)c1`, the IC50 in the assay with SW480 came out at 1520 nM; in the assay with MCF7, 2140 nM; with HepG2, 510 nM; in assay [1], 10400 nM; in assay [2], 970 nM; with A549, 590 nM.

With `COc1ccc(OC)c(/C=C/C(=O)C(=Cc2ccc(O)c(F)c2)C(=O)/C=C/c2cc(OC)ccc2OC)c1`, the half-inhibitory concentration (IC50) with SW480 came out at 510 nM; in the assay with MCF7 it was 460 nM; in the assay on HepG2, 220 nM; in assay [1], 3010 nM; in assay [2], 380 nM; with A549, 220 nM.

Turning to `COc1ccc(OC)c(/C=C/C(=O)C(=Cc2ccc(O)c(OC)c2)C(=O)/C=C/c2cc(OC)ccc2OC)c1`, the concentration for half-maximal inhibition (IC50) in the assay with SW480 was found to be 410 nM; in the assay with MCF7, 400 nM; in the assay with HepG2, 340 nM; in assay [1] it was 2650 nM; in assay [2], 340 nM; with A549, 190 nM.

With `COc1cc(OC)c(/C=C/C(=O)C(=Cc2cc(Br)c(O)c(OC)c2)C(=O)/C=C/c2c(OC)cc(OC)cc2OC)c(OC)c1`, the IC50 in the assay on SW480 was 1450 nM; in the assay with MCF7, 1460 nM; in the assay on HepG2, 660 nM; in assay [1], more than 50000 nM; in assay [2], 1320 nM; in the assay on A549, 730 nM.

`COc1ccc(/C=C/C(=O)C(=Cc2cc(OC)c(O)c(OC)c2)C(=O)/C=C/c2ccc(OC)cc2OC)c(OC)c1`: the IC50 with SW480 amounted to 850 nM; in the assay with MCF7, 970 nM; in the assay with HepG2 it was 320 nM; in assay [1] it was 3930 nM; in assay [2], 850 nM; in the assay on A549 it was 300 nM.

Consider `COc1cc(C=C(C(=O)/C=C/c2cccc(OC)c2OC)C(=O)/C=C/c2cccc(OC)c2OC)cc(OC)c1O`, for which the IC50 amounted to 420 nM in the assay on SW480; 460 nM in the assay on MCF7; 210 nM in the assay with HepG2; 2620 nM in assay [1]; 300 nM in assay [2]; 240 nM in the assay on A549.

For the compound `COc1cc(C=C(C(=O)/C=C/c2cccc(OC)c2OC)C(=O)/C=C/c2cccc(OC)c2OC)cc(Br)c1O`, the IC50 came to 260 nM in the assay on SW480; 360 nM with MCF7; 240 nM in the assay on HepG2; 5530 nM in assay [1]; 220 nM in assay [2]; 200 nM in the assay on A549.

As to `COc1ccc(OC)c(/C=C/C(=O)C(=Cc2ccc(OC)c(OC)c2)C(=O)/C=C/c2cc(OC)ccc2OC)c1`, the IC50 with SW480 turned out to be 560 nM; in the assay with MCF7, 850 nM; with HepG2, 260 nM; in assay [1], 14400 nM; in assay [2], 550 nM; in the assay on A549 it was 400 nM.

Turning to `COc1ccc(OC)c(/C=C/C(=O)C(=Cc2cc(OC)c(O)c(OC)c2)C(=O)/C=C/c2cc(OC)ccc2OC)c1`, the IC50 with SW480 was found to be 500 nM; in the assay with MCF7 it was 430 nM; in the assay with HepG2, 210 nM; in assay [1], 950 nM; in assay [2], 450 nM; in the assay on A549 it was 190 nM.

With `COc1ccc(C=C(C(=O)/C=C/c2cccc(OC)c2OC)C(=O)/C=C/c2cccc(OC)c2OC)cc1O`, the 50% inhibitory concentration (IC50) worked out at 320 nM in the assay with SW480; 310 nM in the assay on MCF7; 270 nM with HepG2; 1260 nM in assay [1]; 220 nM in assay [2]; 270 nM in the assay with A549.

With `COc1cc(OC)c(C=C(C(=O)/C=C/c2cccc(OC)c2OC)C(=O)/C=C/c2cccc(OC)c2OC)c(OC)c1`, the IC50 with SW480 was 840 nM; with MCF7, 720 nM; in the assay on HepG2, 300 nM; in assay [1], more than 50000 nM; in assay [2], 630 nM; in the assay with A549, 630 nM.

With `COc1ccc(C=C(C(=O)/C=C/c2cccc(OC)c2OC)C(=O)/C=C/c2cccc(OC)c2OC)cc1OC`, the IC50 worked out at 410 nM in the assay on SW480; 560 nM in the assay on MCF7; 200 nM in the assay on HepG2; 1670 nM in assay [1]; 280 nM in assay [2]; 170 nM in the assay with A549.

With `COc1cc(/C=C/C(=O)CC(=O)/C=C/c2ccc(O)c(OC)c2)ccc1O` [CURCUMIN], the IC50 in the assay on SW480 was found to be 10200 nM; with MCF7 it was 15700 nM; in the assay on HepG2, 20700 nM; in assay [1] it was 21400 nM; in assay [2] it was 5760 nM; with A549, 11600 nM.

Turning to `COc1ccc(OC)c(/C=C/C(=O)/C=C(O)/C=C/c2cc(OC)ccc2OC)c1`, the IC50 in the assay with SW480 is 15600 nM; in the assay with MCF7, more than 50000 nM; in the assay on HepG2, 5560 nM; in assay [1], more than 50000 nM; in assay [2], 14700 nM; in the assay with A549, 16300 nM.

On to `COc1cccc(/C=C/C(=O)C(=Cc2ccc(OC)c(OC)c2OC)C(=O)/C=C/c2cccc(OC)c2OC)c1OC`, for which the half-inhibitory concentration (IC50) turned out to be 560 nM in the assay on SW480; 380 nM in the assay on MCF7; 240 nM in the assay with HepG2; 1630 nM in assay [1]; 410 nM in assay [2]; 260 nM in the assay with A549.

As to `COc1cc(OC)c(/C=C/C(=O)/C=C(O)/C=C/c2c(OC)cc(OC)cc2OC)c(OC)c1`, the IC50 in the assay on SW480 is more than 50000 nM; in the assay on MCF7, more than 50000 nM; in the assay on HepG2, 16500 nM; in assay [1] it was more than 50000 nM; in assay [2] it was more than 50000 nM; in the assay on A549 it was more than 50000 nM.

As to `COc1cccc(/C=C/C(=O)C(=Cc2cc(OC)c(OC)c(OC)c2)C(=O)/C=C/c2cccc(OC)c2OC)c1OC`, the IC50 with SW480 is 650 nM; in the assay with MCF7, 840 nM; in the assay with HepG2, 220 nM; in assay [1] it was 1320 nM; in assay [2], 400 nM; in the assay with A549 it was 230 nM.

On to `COc1cc(OC)c(/C=C/C(=O)C(=Cc2ccc(O)c(OC)c2)C(=O)/C=C/c2c(OC)cc(OC)cc2OC)c(OC)c1`, for which the IC50 in the assay on SW480 was 1490 nM; in the assay on MCF7 it was 1880 nM; in the assay with HepG2, 670 nM; in assay [1], more than 50000 nM; in assay [2], 1350 nM; with A549, 580 nM.

The values above are taken from ChEMBL document CHEMBL2062524, “Synthesis, cytotoxicity of new 4-arylidene curcumin analogues and their multi-functions in inhibition of both NF-κB and Akt signalling” (Eur J Med Chem, 2012).
